Results as given in ChEMBL document CHEMBL4024748, “Development of Potent Type I Protein Arginine Methyltransferase (PRMT) Inhibitors of Leukemia Cell Proliferation” (J Med Chem, 2017).
Calls of active or inactive are those of the source.

Assays:
THP-1 = assay: Cytotoxicity against human THP1 cells assessed as decrease in cell viability after 96 hrs by Cell-Titer Glo assay; type: functional, cell-based
In short: (§1)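 Cells kept at 37°C, 5% CO2, exposed to compound or DMSO control for 96 h. Viability read by CellTiter-Glo luminescence after 2 min shaking to lyse and 10 min at room temperature. Triplicate wells, normalised to control cells. For long-term growth, log-phase seeding densities; cells counted and replated to the starting density with fresh compound on days 4 and 8.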

[1] = biological target: Histone-lysine N-methyltransferase 2A (Homo sapiens) (UniProt Q03164); assay: Inhibition of MLL1 (unknown origin) at 50 uM incubated for 15 mins followed by substrate addition measured after 60 mins by AlphaLisa method
In short: (§2)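 AlphaLISA. Enzyme and substrate in 1x assay buffer, compound at 1% DMSO final. Enzyme preincubated with compound 15 min at room temperature, then substrate added. Reaction 60 min at room temperature, then bead mix added and incubated 60 min under subdued light before signal read.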

[2] = biological target: Histone-lysine N-methyltransferase EHMT2 (Homo sapiens) (UniProt Q96KQ7); assay: Inhibition of G9a (unknown origin) at 100 uM incubated for 15 mins followed by substrate addition measured after 60 mins by AlphaLisa method; in short: as §2
[3] = biological target: Histone acetyltransferase KAT2A (Homo sapiens) (UniProt Q92830); assay: Inhibition of GCN5 (unknown origin) at 50 uM incubated for 15 mins followed by substrate addition measured after 60 mins by radioisotope assay
MV4-11 [4] = assay: Antiproliferative activity against human MV4-11 cells assessed as decrease in cell viability measured at day 12 by Cell-Titer Glo assay; type: functional, cell-based; details: MV4-11, 288 h; in short: as §1
MV4-11 [5] = assay: Downregulation of HOXA10 mRNA levels in human MV4-11 cells by qRT-PCR analysis; type: functional, cell-based
In short: (§3)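 MV4-11 cells treated with compound. mRNA measured by SYBR Green qRT-PCR with B2M as internal control. Fold change from ΔΔCt. Samples run in triplicate, mean ± SD.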

[6] = Cytotoxicity against human RCTEC cells assessed as decrease in cell viability at 6.25 to 25 uM after 96 hrs by Cell-Titer Glo assay; type: cell-based
In short: (§4)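 Normal HUV-EC-C, MRC-5 and RCTEC cells at 37°C, 5% CO2, given compound or DMSO control for 96 h. Viability by CellTiter-Glo luminescence after 2 min shaking and 10 min at room temperature. Triplicate wells, normalised to control cells.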

[7] = biological target: Histone-lysine N-methyltransferase SUV39H1 (Homo sapiens) (UniProt O43463); assay: Inhibition of SUV39H1 (unknown origin) at 100 uM incubated for 15 mins followed by substrate addition measured after 60 mins by AlphaLisa method
In short: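 SUV39H1 AlphaLISA at 50 and 100 µM compound, 1% DMSO final. Enzyme preincubated 15 min at room temperature, substrate reaction 60 min at RT. Bead mix then added for 60 min at RT in subdued light before signal collection.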

[8] = biological target: DNA (cytosine-5)-methyltransferase 1 (Homo sapiens) (UniProt P26358); assay: Inhibition of DNMT1 (unknown origin) at 50 uM incubated for 15 mins followed by substrate addition measured after 60 mins by radioisotope assay
[9] = biological target: Protein arginine N-methyltransferase 6 (Homo sapiens, UniProt Q96LA8); assay: Inhibition of PRMT6 in human MV411 cells assessed as reduction in H3R2me2a levels after 48 hrs by Western blot analysis; type: cell-based
In short: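 MV4-11 cells (37°C, 5% CO2) exposed to compound for 48 h across a range of doses. Histone H3R2 asymmetric dimethylation read by western blot. Membranes blocked in 5% milk/PBST, primary antibody overnight at 4°C, then 1:10000 HRP donkey anti-rabbit secondary for 1 h.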

[10] = Cytotoxicity against human HUV-EC-C cells assessed as decrease in cell viability at 6.25 to 25 uM after 96 hrs by Cell-Titer Glo assay; type: cell-based; in short: as §4
[11] = biological target: Histone acetyltransferase KAT2A (Homo sapiens) (UniProt Q92830); assay: Inhibition of GCN5 (unknown origin) at 100 uM incubated for 15 mins followed by substrate addition measured after 60 mins by radioisotope assay
MV4-11 [12] = assay: Downregulation of HOXA9 mRNA levels in human MV4-11 cells by qRT-PCR analysis; type: functional, cell-based; in short: as §3
[13] = biological target: DNA (cytosine-5)-methyltransferase 1 (Homo sapiens) (UniProt P26358); assay: Inhibition of DNMT1 (unknown origin) at 100 uM incubated for 15 mins followed by substrate addition measured after 60 mins by radioisotope assay
[14] = biological target: Protein arginine N-methyltransferase 1 (Rattus norvegicus) (UniProt Q63009); assay: Binding affinity to rat His-tagged PRMT1 (11 to 353 residues) expressed in Escherichia coli BL21(DE3) at 200 uM by STD-NMR spectroscopic method
In short: (§5)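 Rat PRMT1 (11–353), N-His6, expressed in E. coli BL21(DE3) with 0.4 mM IPTG at 16°C. Purified by Ni affinity and Superdex200. NMR used 5 µM PRMT1 in phosphate buffer pH 7.4 (20 mM NaH2PO4, 20 mM Na2HPO4, 100 mM NaCl) in D2O. Ligand at 200 µM in 5% DMSO-d6. CPMG run with 5, 2 and 1 µM PRMT1, plus STD.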

[15] = biological target: Histone-lysine N-methyltransferase EHMT2 (Homo sapiens) (UniProt Q96KQ7); assay: Inhibition of G9a (unknown origin) at 50 uM incubated for 15 mins followed by substrate addition measured after 60 mins by AlphaLisa method; in short: as §2
[16] = biological target: Protein arginine N-methyltransferase 8 (Homo sapiens, UniProt Q9NR22); assay: Inhibition of PRMT8 (unknown origin) incubated for 15 mins followed by substrate addition measured after 60 mins by AlphaLisa method
In short: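 AlphaLISA IC50 run. Compound dispensed to 1% DMSO final, enzyme in 1x assay buffer preincubated 15 min at room temperature. Substrate added and reacted 60 min at RT, then AlphaLISA bead mix added for 60 min at RT in subdued light. IC50 taken from the dose-response fit.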

[17] = biological target: Protein arginine N-methyltransferase 3 (Homo sapiens, UniProt O60678); assay: Inhibition of PRMT3 (unknown origin) incubated for 15 mins followed by substrate addition measured after 60 mins by AlphaLisa method; in short: as §2
[18] = biological target: Protein arginine N-methyltransferase 5 (Homo sapiens, UniProt O14744); assay: Inhibition of PRMT5 (unknown origin) incubated for 15 mins followed by substrate addition measured after 60 mins by AlphaLisa method; in short: as §2
[19] = biological target: Protein arginine N-methyltransferase 1 (Rattus norvegicus) (UniProt Q63009); assay: Binding affinity to rat His-tagged PRMT1 (11 to 353 residues) expressed in Escherichia coli BL21(DE3) at 200 uM by 1D 1H CPMG-NMR spectroscopic method; in short: as §5
[20] = biological target: Protein arginine N-methyltransferase 1 (Rattus norvegicus) (UniProt Q63009); assay: Uncompetitive inhibition of rat His-tagged PRMT1 (11 to 353 residues) expressed in Escherichia coli BL21(DE3) using biotinylated H4 peptide (1 to 21 residues) as substrate in presence of varying concentrations of [3H]SAM
In short: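 Kinetic mode-of-action study using the radiolabel method with His6-rPRMT1(11–353). IC50 measured at varied peptide substrate or varied SAM concentrations, with the other component fixed. 15 min enzyme–compound preincubation, then 60 min reaction at RT with [3H]-SAM, Flashplate capture and Microbeta counting.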

Chain of Protein arginine N-methyltransferase 1 (Rattus norvegicus) (Q63009 whole entry, looked up, the tested form may be a part): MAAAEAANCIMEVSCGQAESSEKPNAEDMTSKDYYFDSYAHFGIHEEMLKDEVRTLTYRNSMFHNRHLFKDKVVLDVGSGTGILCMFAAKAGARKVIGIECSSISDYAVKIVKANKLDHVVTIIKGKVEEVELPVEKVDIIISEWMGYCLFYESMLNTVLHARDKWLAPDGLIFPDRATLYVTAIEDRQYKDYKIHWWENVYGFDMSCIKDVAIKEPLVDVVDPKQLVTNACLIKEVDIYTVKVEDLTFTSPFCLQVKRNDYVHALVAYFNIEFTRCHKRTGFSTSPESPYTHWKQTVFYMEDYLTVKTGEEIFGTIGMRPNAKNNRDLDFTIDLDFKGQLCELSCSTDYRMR
Chain of Histone-lysine N-methyltransferase EHMT2 (Homo sapiens) (Q96KQ7 whole entry): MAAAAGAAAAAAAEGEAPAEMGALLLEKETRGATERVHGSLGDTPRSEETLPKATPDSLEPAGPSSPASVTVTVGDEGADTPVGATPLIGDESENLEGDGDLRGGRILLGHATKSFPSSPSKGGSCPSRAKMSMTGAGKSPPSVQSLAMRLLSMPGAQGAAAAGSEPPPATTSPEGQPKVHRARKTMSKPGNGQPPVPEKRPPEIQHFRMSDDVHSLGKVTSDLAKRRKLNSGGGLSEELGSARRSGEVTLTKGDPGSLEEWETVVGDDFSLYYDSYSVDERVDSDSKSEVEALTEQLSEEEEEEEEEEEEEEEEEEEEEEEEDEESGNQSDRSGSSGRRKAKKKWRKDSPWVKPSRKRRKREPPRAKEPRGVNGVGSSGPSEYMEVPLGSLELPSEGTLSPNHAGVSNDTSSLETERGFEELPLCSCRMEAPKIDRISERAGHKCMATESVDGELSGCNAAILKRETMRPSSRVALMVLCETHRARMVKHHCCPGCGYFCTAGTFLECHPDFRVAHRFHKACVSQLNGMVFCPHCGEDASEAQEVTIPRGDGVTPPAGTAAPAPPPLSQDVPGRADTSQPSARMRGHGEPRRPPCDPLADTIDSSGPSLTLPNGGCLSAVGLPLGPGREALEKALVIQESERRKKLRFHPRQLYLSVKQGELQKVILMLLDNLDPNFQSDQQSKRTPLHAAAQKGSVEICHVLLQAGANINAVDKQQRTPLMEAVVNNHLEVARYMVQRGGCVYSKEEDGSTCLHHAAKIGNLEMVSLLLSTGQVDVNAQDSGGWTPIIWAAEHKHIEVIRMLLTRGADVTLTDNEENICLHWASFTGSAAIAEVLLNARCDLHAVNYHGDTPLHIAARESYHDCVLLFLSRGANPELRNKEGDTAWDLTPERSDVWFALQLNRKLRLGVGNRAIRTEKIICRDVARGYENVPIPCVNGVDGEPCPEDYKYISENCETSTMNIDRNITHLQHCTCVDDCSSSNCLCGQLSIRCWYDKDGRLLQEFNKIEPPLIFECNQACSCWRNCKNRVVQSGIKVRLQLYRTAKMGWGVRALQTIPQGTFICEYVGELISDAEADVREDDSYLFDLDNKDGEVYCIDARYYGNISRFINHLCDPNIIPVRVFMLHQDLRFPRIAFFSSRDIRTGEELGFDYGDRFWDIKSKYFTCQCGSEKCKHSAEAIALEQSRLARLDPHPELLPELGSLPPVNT
Chain of Histone acetyltransferase KAT2A (Homo sapiens) (Q92830 2-837 limits assumed): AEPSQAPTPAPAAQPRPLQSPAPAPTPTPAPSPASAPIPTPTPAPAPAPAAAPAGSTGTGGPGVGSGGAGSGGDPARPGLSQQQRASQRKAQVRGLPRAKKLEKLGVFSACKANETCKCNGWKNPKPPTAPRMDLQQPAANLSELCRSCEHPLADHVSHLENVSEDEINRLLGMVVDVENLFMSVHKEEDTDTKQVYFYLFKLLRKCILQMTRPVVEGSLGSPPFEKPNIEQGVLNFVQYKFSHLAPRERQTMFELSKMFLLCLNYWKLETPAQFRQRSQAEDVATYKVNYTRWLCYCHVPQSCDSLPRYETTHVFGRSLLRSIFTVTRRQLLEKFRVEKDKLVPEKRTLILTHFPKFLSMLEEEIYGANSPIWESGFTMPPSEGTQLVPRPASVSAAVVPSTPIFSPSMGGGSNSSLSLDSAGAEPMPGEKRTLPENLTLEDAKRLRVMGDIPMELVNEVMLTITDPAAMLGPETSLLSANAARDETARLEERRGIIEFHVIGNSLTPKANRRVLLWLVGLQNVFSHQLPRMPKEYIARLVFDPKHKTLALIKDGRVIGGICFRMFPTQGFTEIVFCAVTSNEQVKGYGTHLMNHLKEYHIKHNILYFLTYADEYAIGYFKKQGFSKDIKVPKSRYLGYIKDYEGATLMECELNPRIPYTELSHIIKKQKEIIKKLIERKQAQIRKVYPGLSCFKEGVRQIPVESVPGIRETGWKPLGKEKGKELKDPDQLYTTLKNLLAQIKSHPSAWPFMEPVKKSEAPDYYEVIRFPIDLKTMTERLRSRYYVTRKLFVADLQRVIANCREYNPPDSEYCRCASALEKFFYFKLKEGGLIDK
Chain of DNA (cytosine-5)-methyltransferase 1 (Homo sapiens) (P26358 whole entry, the tested form may be a part): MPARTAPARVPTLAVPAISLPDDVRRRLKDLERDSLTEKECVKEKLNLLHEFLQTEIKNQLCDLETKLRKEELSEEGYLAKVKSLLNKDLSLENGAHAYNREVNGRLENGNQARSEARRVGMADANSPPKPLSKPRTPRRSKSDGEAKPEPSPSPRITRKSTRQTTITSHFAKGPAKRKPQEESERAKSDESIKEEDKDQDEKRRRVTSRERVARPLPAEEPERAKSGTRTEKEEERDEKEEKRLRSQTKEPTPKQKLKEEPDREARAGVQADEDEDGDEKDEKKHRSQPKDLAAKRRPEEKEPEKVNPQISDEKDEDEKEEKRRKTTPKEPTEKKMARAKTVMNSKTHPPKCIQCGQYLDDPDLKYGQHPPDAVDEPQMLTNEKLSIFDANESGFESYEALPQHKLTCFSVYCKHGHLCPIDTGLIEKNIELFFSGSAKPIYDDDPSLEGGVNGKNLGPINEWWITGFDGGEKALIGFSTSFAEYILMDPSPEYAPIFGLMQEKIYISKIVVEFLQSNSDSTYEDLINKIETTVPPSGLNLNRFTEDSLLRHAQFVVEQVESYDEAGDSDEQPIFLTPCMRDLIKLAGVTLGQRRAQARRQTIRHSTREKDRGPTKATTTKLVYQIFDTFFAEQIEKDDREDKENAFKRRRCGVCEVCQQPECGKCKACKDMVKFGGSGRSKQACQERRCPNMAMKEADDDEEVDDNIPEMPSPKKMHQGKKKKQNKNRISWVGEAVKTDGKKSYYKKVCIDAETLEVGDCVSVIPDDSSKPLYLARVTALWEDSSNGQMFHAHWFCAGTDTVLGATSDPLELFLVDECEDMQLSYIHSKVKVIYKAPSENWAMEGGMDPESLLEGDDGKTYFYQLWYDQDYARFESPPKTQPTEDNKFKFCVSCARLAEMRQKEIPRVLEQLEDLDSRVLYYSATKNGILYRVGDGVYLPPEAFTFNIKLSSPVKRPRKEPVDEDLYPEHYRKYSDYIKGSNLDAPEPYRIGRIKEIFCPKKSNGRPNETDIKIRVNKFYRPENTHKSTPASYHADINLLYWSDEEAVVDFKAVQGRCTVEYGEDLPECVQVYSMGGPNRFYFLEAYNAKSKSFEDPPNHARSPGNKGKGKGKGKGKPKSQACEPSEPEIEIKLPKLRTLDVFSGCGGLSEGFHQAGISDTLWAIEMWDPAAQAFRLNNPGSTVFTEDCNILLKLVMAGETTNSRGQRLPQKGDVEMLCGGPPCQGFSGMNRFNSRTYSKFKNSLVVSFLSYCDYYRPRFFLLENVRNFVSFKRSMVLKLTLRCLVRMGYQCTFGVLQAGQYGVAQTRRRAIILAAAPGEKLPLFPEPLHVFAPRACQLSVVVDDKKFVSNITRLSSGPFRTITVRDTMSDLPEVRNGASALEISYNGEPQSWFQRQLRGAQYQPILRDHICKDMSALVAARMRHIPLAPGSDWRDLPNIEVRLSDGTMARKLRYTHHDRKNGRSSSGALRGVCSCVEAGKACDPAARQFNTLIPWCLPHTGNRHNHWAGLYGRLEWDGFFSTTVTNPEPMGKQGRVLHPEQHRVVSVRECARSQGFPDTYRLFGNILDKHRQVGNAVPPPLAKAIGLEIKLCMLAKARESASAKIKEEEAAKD
Chain of Protein arginine N-methyltransferase 8 (Q9NR22 whole entry): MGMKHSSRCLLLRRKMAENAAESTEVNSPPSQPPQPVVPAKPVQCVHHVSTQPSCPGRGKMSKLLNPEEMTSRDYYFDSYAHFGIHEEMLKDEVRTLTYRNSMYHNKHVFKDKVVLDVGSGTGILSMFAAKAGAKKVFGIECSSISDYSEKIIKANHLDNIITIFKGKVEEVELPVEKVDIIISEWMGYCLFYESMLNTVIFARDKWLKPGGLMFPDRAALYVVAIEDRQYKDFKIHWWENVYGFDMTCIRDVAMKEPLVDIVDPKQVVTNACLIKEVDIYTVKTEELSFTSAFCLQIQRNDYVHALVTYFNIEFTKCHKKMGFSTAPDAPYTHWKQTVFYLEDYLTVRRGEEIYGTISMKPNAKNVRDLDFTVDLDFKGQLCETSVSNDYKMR
Chain of Protein arginine N-methyltransferase 6 (Q96LA8 whole entry, looked up): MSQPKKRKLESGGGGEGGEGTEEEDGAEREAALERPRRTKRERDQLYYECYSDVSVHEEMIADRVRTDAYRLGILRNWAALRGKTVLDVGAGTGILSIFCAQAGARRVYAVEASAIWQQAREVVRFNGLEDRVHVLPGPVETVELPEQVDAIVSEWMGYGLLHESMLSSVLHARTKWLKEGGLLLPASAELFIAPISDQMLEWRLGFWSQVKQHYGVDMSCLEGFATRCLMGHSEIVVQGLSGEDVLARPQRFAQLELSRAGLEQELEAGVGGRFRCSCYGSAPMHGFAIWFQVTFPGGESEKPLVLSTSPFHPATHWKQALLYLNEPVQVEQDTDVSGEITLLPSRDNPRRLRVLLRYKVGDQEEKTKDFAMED

CN(CCN)Cc1ccccc1Sc1ccccc1Cl
22 nM: IC50 [17]
Non-Toxic: Activity [6] | Activity [10]
810 nM: IC50 (MV4-11 [4])
active: Activity (THP-1) Dose-dependent effect | inhibition [1] | inhibition [2] | inhibition [3] | Activity (MV4-11 [5]) Dose-dependent effect | inhibition [7] | inhibition [8] | inhibition [9] Dose-dependent effect | inhibition [11] | Activity (MV4-11 [12]) Dose-dependent effect | inhibition [13] | Activity [14] | inhibition [15] | Activity [19] | inhibition [20]
1.1 nM: IC50 [16]
> 100000 nM: IC50 [18]
